ABHD5 PLIN5 PPI: ABHD5-PLIN5 interaction inhibitors, primary screen, cell lysate, split luciferase complementation, luminescence; Perilipin-5 (Homo sapiens) + 1-acylglycerol-3-phosphate O-acyltransferase ABHD5 (Homo …; Split G. princeps luciferase complementation, 4 h; inhibition, % at 4 µM; hit rate 0.78% among 360,000;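 active = inhibition above the mean inhibition across every tested compound plus 3 SD, cut at about 22% in these data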;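 note: 0% = DMSO only wells and the 100% control is not disclosed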
PRMT1 inh: PRMT1 methyltransferase inhibitors, primary screen, biochemical, fluorescence polarization; recombinant PRMT1, activity-based probe fluorescence polarization; AID 652257, 2013; Protein arginine N-methyltransferase 1 (Homo sapiens), Q99873; inhibition, % at 2.79 µM; hit rate 1.3% among 370,000;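 active = inhibition above about 21% made by adding two undisclosed values, limit read from the data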
UHRF1 binding: UHRF1 methylated DNA binding inhibitors, primary screen, counter-screen for MBD2 inhibitor project, biochemical, TR-FRET, human UHRF1, single concentration. hit rate 0.75% among 370,000. inhibition, % at 4.4 µM. UHRF1 binding to methylated oligo. E3 ubiquitin-protein ligase UHRF1 (Homo sapiens), Q96T88. AID 687016, 2013; in the data active = inhibition above about 21%;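 note: UHRF1 SRA domain binding a hemimethylated CpG hairpin DNA probe; 0% = median of test compound wells and 100% = reference inhibitor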
MBD2 inh: inhibitors of MBD2 binding to methylated DNA, primary screen, biochemical, TR-FRET, DNA-binding domain, human | Methyl-CpG-binding domain protein 2 (Homo sapiens), Q9UBB5 | MBD2 binding to methylated oligonucleotide | inhibition, % at 4.4 µM | hit rate 0.31% among 370,000 | AID 686964, 2013; in the data active = inhibition above about 13%
Target sequence (Q9UBB5 whole entry, looked up, the tested form may be a part): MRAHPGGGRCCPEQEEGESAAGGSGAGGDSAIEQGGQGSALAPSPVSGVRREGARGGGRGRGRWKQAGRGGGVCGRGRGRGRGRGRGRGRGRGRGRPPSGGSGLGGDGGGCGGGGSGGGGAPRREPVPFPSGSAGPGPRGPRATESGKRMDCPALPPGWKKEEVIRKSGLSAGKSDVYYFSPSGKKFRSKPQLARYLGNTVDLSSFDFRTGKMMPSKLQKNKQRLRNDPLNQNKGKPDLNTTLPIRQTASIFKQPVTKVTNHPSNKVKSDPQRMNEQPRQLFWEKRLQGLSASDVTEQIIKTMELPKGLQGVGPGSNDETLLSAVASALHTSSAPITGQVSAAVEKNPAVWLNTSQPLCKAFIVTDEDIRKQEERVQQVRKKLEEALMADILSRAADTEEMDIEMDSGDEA
RBBP9 inh: human RBBP9 inhibitors, primary screen, biochemical, fluorescence polarization, FP-Rh probe, HTS; Serine hydrolase RBBP9 (Homo sapiens), O75884; recombinant RBBP9; inhibition, % at 7.94 µM; hit rate 0.2% among 220,000;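 active = inhibition above the campaign mean of all tested compounds plus 3 SD, cut at about 14% in these data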;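 note: plate controls were DMSO wells with RBBP9 for no effect and wells lacking RBBP9 protein for full effect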
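Measured by: FP readout at 525/598 nm; material: recombinant human RBBP9; also added: Serine-hydrolase probe FP-Rh, 375 nM pre-mixing; medium: Tris buffer pH 8.0, NaCl, Pluronic; replication: one well per compound; doses: one concentration, 7.94 µM nominal, 0.794% DMSO; timing: preincubation 30 min plus labeling 45 min at 25 °C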
LEDGF integ inh: blockers of LEDGF/p75-dependent integrase strand transfer – biochemical, TR-FRET, high throughput, primary screen | HIV-1 integrase (with human LEDGF/p75) | TR-FRET IN-LEDGF/p75 DNA integration, Eu/Cy5 | inhibition, % at 3.7 µM | hit rate 0.64% among 370,000 | AID 743269, 2014;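 active = inhibition above the screen-wide mean plus 3 SD, cut at about 13% in these data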;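 note: signal is the Cy5 over europium emission ratio at 671 and 618 nm; 0% = plate median of compound wells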
ABHD5-PLIN5 conf: ABHD5-PLIN5 interaction inhibitors, confirmation, biochemical, luminescence; shares compounds with ABHD5 PLIN5 PPI; inhibition, % at 4 µM; hit rate 67% among 2,200; AID 651612, 2012; in the data active = inhibition above about 23%;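 note: 0% = DMSO vehicle wells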
HNF4 counter: HNF4 dimerization inhibitors, counter-screen for ABHD5-PLIN5 interaction inhibitor project, biochemical, split-luciferase complementation, luminescence; shares compounds with ABHD5 PLIN5 PPI; inhibition, % at 4 µM; hit rate 77% among 2,200; AID 651674, 2012;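 active = mean inhibition across replicate wells exceeding the computed hit threshold, cut at about 13% in these data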;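 note: light from luciferase halves that rejoin when HNF4 fusion proteins dimerize; 0% = DMSO only wells and the 100% control is not given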
* hit, by the source's call; . = no result given. An excerpt weighted towards active compounds, which were near 3.1% of everything screened.

SMILES	ABHD5 PLIN5 PPI	PRMT1 inh	UHRF1 binding	MBD2 inh	RBBP9 inh	LEDGF integ inh	ABHD5-PLIN5 conf	HNF4 counter
CCOC(CN=c1nc(N(C)C)ss1)OCC	80.7*	1.3	-12.7	-0.4	.	-1.6	78.0*	100.5*
Cc1cccc(C)c1NC(=O)C(CCc1ccccc1)n1c(=O)c(-c2ccccc2)nc2ccccc21 (configuration not stated)	25.6*	-2.4	0.4	1.9	.	4.0	31.2*	13.0*
COc1ccc(S(=O)(=O)N2CCCCCC2)cc1NC(C)C(=O)Nc1ccc(NC(C)=O)cc1 (configuration not stated)	47.4*	1.5	32.5*	-4.0	.	2.4	1.7	10.0
O=C(OCC(=O)N1CCN(C(=O)c2ccco2)CC1)c1cc(-c2ccc(Cl)c(Cl)c2Cl)nc2ccccc12	1.0	-1.7	-0.1	-1.5	-7.4	-3.8	.	.
COc1ccccc1N1C(=O)C2C3C=CC(CC3)C2C1=O (configuration not stated)	-3.1	-0.1	3.3	8.1	.	-4.6	.	.
O=C(CSc1c2c(nc3cc(Cl)ccc13)CCCC2)NCc1ccco1	24.3*	23.2*	2.0	2.6	-3.1	3.5	42.4*	38.0*
CCS(=O)(=O)c1ncc(Cl)c(C(=O)Nc2ccc(S(=O)(=O)N(C)c3ccccc3)cc2)n1	77.7*	18.2	-3.0	0.6	.	-0.7	92.0*	98.7*
CNCCCOc1ccc(C)cc1OC	56.7*	5.0	-1.5	2.4	-1.2	-2.2	1.9	-0.5
Cc1cc(-c2n[nH]c(=S)n2N=Cc2ccc(-c3ccccc3)cc2)n[nH]1	.	8.4	0.6	2.0	.	-1.3	.	.
CCOC(=O)c1c(CSC(=N)N)n(-c2ccc(C)cc2)c2cc(Br)c(OC(C)=O)cc12	30.9*	-1.4	0.9	1.9	-0.2	-2.7	32.7*	29.7*
CN(C)c1ccc(/C=C/C(=O)c2ccccc2O)cc1	-0.6	1.2	-2.2	-0.7	-7.6	-0.9	.	.
Cc1ccc(-c2nc3c(c(=O)c4ccccc4n3C)c(=O)n2Cc2ccco2)cc1	37.2*	22.5*	-6.4	0.9	-21.5	4.3	18.8	13.4*
Cc1ccc(/C=C/C(=O)OCC(=O)NCCc2ccc(S(N)(=O)=O)cc2)o1	2.1	5.4	5.0	1.0	.	0.4	.	.
COc1ccc(CC(=O)N/N=C(\C)CC(=O)Nc2ccc(N(C)C)cc2)cc1	-5.9	-5.5	-7.3	-7.2	.	1.8	.	.
CCCC1CCC2(CC1)CCC2OC(=S)NCc1ccc(Cl)cc1 (configuration not stated)	.	-5.0	-0.9	-7.5	.	5.6	.	.
CC(C)CNC(=O)OCc1cn(Cc2cccc(F)c2)nn1	.	-3.1	1.5	-0.4	.	0.9	.	.
Cc1cc(=O)oc2c(C(=O)/C=C\c3cccs3)c(O)ccc12	39.1*	1.7	-5.2	-4.2	-2.4	-0.7	39.1*	45.4*
CCOC(=O)c1c(NC(=S)Nc2ccccc2)sc2c1CCCCC2	-9.3	.	.	.	-11.3	.	.	.
Cc1ccc(NC(=O)c2cnccn2)c(Br)c1	100.4*	2.7	2.0	-1.0	.	0.3	2.1	1.2

High-throughput results deposited in PubChem by The Scripps Research Institute Molecular Screening Center.
